Data taken from ChEMBL document CHEMBL5576109, “Hydantoin derivative dimers as broad-spectrum antimicrobial agents against ESKAPE pathogens with enhanced killing rate and stability” (RSC Med Chem, 2024).
In brackets after ≈: the same amount, converted by molar mass.

Experiments:
Staphylococcus aureus [1] = test: Antibacterial activity against Staphylococcus aureus ATCC 29213 assessed as reduction bacterial growth after 16 hrs by TECAN SPARK microplate reader analysis; assay type: functional
Summary of the method: (§1)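 Single colony grown overnight in 4 mL TSB at 37 °C, diluted 100-fold and grown to mid-log phase. Compounds 2-fold serially diluted in TSB and mixed 1:1 with bacteria in TSB (1 × 10^6 CFU/mL). Incubated 16 h at 37 °C, then A600 read. MIC taken as the lowest concentration giving complete growth inhibition.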

Enterococcus faecalis = test: Antibacterial activity against Enterococcus faecalis ATCC 29212 assessed as reduction bacterial growth after 16 hrs by TECAN SPARK microplate reader analysis; assay type: functional; summary of the method: as §1
Bacillus subtilis = test: Antibacterial activity against Bacillus subtilis ATCC 6633 assessed as reduction bacterial growth after 16 hrs by TECAN SPARK microplate reader analysis; assay type: functional; summary of the method: as §1
Staphylococcus aureus [2] = test: Antibacterial activity against methicillin-resistant Staphylococcus aureus ATCC 43300 assessed as reduction bacterial growth after 16 hrs by TECAN SPARK microplate reader analysis; assay type: functional
Summary of the method: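 Broth microdilution in TSB: single colony grown overnight at 37 °C, diluted 100-fold and grown to mid-log phase. 2-fold serial compound dilutions mixed 1:1 with bacteria at 1 × 10^6 CFU/mL, incubated 16 h at 37 °C, absorbance read at 600 nm. MIC taken as lowest concentration giving complete growth inhibition.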

Escherichia coli = test: Antibacterial activity against Escherichia coli ATCC 25922 assessed as reduction bacterial growth after 16 hrs by TECAN SPARK microplate reader analysis; assay type: functional; summary of the method: as §1
Pseudomonas aeruginosa = test: Antibacterial activity against Pseudomonas aeruginosa CMCC 10104 assessed as reduction bacterial growth after 16 hrs by TECAN SPARK microplate reader analysis; assay type: functional; summary of the method: as §1
Acinetobacter baumannii = test: Antibacterial activity against Acinetobacter baumannii ATCC 19606 assessed as reduction bacterial growth after 16 hrs by TECAN SPARK microplate reader analysis; assay type: functional; summary of the method: as §1
Klebsiella pneumoniae = test: Antibacterial activity against Klebsiella pneumoniae ATCC 10031 assessed as reduction bacterial growth after 16 hrs by TECAN SPARK microplate reader analysis; assay type: functional; summary of the method: as §1
[3] = Hemolytic activity in mouse red blood cells assessed as hemolysis incubated for 1 hr by TECAN SPARK microplate reader analysis; assay type: toxicity, cell-based, Erythrocyte; conditions: red blood cells (erythrocytes)
Summary of the method: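 Mouse RBCs washed three times in 1× PBS by centrifugation (3500 rpm, 10 min) and made up as a 5% v/v suspension. Incubated with 2-fold serially diluted compound in PBS for 1 h at 37 °C, then centrifuged. Supernatant diluted in PBS and A540 read. % hemolysis calculated relative to 1% Triton X-100 (100%) and PBS (0%).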

Molecule	MIC (Staphylococcus aureus [1]) [µg/mL]	MIC (Enterococcus faecalis) [µg/mL]	MIC (Bacillus subtilis) [µg/mL]	MIC (Staphylococcus aureus [2]) [µg/mL]	MIC (Escherichia coli) [µg/mL]	MIC (Pseudomonas aeruginosa) [µg/mL]	MIC (Acinetobacter baumannii) [µg/mL]	MIC (Klebsiella pneumoniae) [µg/mL]	HC50 at 1 h [3] [µg/mL]
CCCCCCN1C(=O)[C@H](CCCCN)N(Cc2ccc(CN3C(=O)N(CCCCCC)C(=O)[C@@H]3CCCCN)cc2)C1=O	31.2 (≈ 51 µM)	125 (≈ 204 µM)	3.91 (≈ 6.38 µM)	250 (≈ 408 µM)	250 (≈ 408 µM)	62.5 (≈ 102 µM)	250 (≈ 408 µM)	62.5 (≈ 102 µM)	
CCCCCCN1C(=O)[C@H](CCCCN)N(Cc2cccc(CN3C(=O)N(CCCCCC)C(=O)[C@@H]3CCCCN)c2)C1=O	31.2 (≈ 51 µM)	62.5 (≈ 102 µM)	7.81 (≈ 12.7 µM)	250 (≈ 408 µM)	250 (≈ 408 µM)	31.2 (≈ 51 µM)	125 (≈ 204 µM)	62.5 (≈ 102 µM)	
CN[C@H](CC(C)C)C(=O)N[C@H]1C(=O)N[C@@H](CC(N)=O)C(=O)N[C@H]2C(=O)N[C@H]3C(=O)N[C@H](C(=O)N[C@H](C(=O)O)c4cc(O)cc(O)c4-c4cc3ccc4O)[C@H](O)c3ccc(c(Cl)c3)Oc3cc2cc(c3O[C@@H]2O[C@H](CO)[C@@H](O)[C@H](O)[C@H]2O[C@H]2C[C@](C)(N)[C@H](O)[C@H](C)O2)Oc2ccc(cc2Cl)[C@H]1O [VANCOMYCIN]	1.95 (≈ 1.35 µM)				125 (≈ 86.3 µM)				
CO[C@H]1/C=C/O[C@@]2(C)Oc3c(C)c(O)c4c(O)c(c(/C=N/N5CCN(C)CC5)c(O)c4c3C2=O)NC(=O)/C(C)=C\C=C\[C@H](C)[C@H](O)[C@@H](C)[C@@H](O)[C@@H](C)[C@H](OC(C)=O)[C@@H]1C [RIFAMPIN]	0.12 (≈ 0.146 µM)				7.81 (≈ 9.49 µM)				
CCCCCCN1C(=O)[C@H](CCCCNC(=N)N)N(Cc2cccc(-c3cccc(CN4C(=O)N(CCCCCC)C(=O)[C@@H]4CCCCNC(=N)N)c3)c2)C1=O	1.95 (≈ 2.52 µM)	7.81 (≈ 10.1 µM)	3.91 (≈ 5.06 µM)	7.81 (≈ 10.1 µM)	7.81 (≈ 10.1 µM)	15.6 (≈ 20.2 µM)	15.6 (≈ 20.2 µM)	3.91 (≈ 5.06 µM)	73.7
O=C(O)c1cn(C2CC2)c2cc(N3CCNCC3)c(F)cc2c1=O [CIPROFLOXACIN]	0.39 (≈ 1.18 µM)								
CCCCCCCN1C(=O)[C@H](CCCCN)N(Cc2ccc(-c3ccc(CN4C(=O)N(CCCCCCC)C(=O)[C@@H]4CCCCN)cc3)cc2)C1=O	3.91 (≈ 5.45 µM)	7.81 (≈ 10.9 µM)	3.91 (≈ 5.45 µM)	62.5 (≈ 87.2 µM)	7.81 (≈ 10.9 µM)	15.6 (≈ 21.8 µM)	7.81 (≈ 10.9 µM)	7.81 (≈ 10.9 µM)	156
CCCCCCN1C(=O)[C@H](CCCCN)N(Cc2ccc(-c3ccc(-c4ccc(CN5C(=O)N(CCCCCC)C(=O)[C@@H]5CCCCN)cc4)cc3)cc2)C1=O	7.81 (≈ 10.2 µM)	15.6 (≈ 20.4 µM)	3.91 (≈ 5.11 µM)	250 (≈ 327 µM)	62.5 (≈ 81.7 µM)	250 (≈ 327 µM)	125 (≈ 163 µM)	62.5 (≈ 81.7 µM)	
CC1(C)S[C@@H]2[C@H](NC(=O)Cc3ccccc3)C(=O)N2[C@H]1C(=O)O [PENICILLIN G]	0.98 (≈ 2.93 µM)				250 (≈ 748 µM)				
CCCCCCN1C(=O)[C@H](CCCCN)N(Cc2ccc(C#Cc3ccc(CN4C(=O)N(CCCCCC)C(=O)[C@@H]4CCCCN)cc3)cc2)C1=O	1.95 (≈ 2.73 µM)	7.81 (≈ 11 µM)	3.91 (≈ 5.48 µM)	62.5 (≈ 87.7 µM)	7.81 (≈ 11 µM)	15.6 (≈ 21.9 µM)	7.81 (≈ 11 µM)	7.81 (≈ 11 µM)	18
COc1cccc(OC)c1C(=O)N[C@@H]1C(=O)N2[C@@H]1SC(C)(C)[C@@H]2C(=O)O [METHICILLIN]				250 (≈ 657 µM)					
CC1(C)S[C@@H]2[C@H](NC(=O)[C@H](N)c3ccccc3)C(=O)N2[C@H]1C(=O)O [AMPICILLIN]	0.98 (≈ 2.8 µM)				250 (≈ 715 µM)				
COLISTIN	250				3.91				
CCCCCCN1C(=O)[C@H](CCCCN)N(Cc2ccc(Oc3ccc(CN4C(=O)N(CCCCCC)C(=O)[C@@H]4CCCCN)cc3)cc2)C1=O	3.91 (≈ 5.55 µM)	7.81 (≈ 11.1 µM)	3.91 (≈ 5.55 µM)	7.81 (≈ 11.1 µM)	3.91 (≈ 5.55 µM)	31.2 (≈ 44.3 µM)	3.91 (≈ 5.55 µM)	3.91 (≈ 5.55 µM)	69
